The record followed here is ChEMBL document CHEMBL1131093, “ATP-Citrate lyase as a target for hypolipidemic intervention. 2. Synthesis and evaluation of (3R,5S)-omega-substituted-3-carboxy-3, 5-dihydroxyalkanoic acids and their gamma-lactone prodrugs as inhibitors of the enzyme in vitro and in vivo” (J Med Chem, 1998).

Experiment [1] deals with T1, ATP-citrate synthase (Rattus norvegicus, UniProt P16638).
T1 sequence (P16638 whole entry): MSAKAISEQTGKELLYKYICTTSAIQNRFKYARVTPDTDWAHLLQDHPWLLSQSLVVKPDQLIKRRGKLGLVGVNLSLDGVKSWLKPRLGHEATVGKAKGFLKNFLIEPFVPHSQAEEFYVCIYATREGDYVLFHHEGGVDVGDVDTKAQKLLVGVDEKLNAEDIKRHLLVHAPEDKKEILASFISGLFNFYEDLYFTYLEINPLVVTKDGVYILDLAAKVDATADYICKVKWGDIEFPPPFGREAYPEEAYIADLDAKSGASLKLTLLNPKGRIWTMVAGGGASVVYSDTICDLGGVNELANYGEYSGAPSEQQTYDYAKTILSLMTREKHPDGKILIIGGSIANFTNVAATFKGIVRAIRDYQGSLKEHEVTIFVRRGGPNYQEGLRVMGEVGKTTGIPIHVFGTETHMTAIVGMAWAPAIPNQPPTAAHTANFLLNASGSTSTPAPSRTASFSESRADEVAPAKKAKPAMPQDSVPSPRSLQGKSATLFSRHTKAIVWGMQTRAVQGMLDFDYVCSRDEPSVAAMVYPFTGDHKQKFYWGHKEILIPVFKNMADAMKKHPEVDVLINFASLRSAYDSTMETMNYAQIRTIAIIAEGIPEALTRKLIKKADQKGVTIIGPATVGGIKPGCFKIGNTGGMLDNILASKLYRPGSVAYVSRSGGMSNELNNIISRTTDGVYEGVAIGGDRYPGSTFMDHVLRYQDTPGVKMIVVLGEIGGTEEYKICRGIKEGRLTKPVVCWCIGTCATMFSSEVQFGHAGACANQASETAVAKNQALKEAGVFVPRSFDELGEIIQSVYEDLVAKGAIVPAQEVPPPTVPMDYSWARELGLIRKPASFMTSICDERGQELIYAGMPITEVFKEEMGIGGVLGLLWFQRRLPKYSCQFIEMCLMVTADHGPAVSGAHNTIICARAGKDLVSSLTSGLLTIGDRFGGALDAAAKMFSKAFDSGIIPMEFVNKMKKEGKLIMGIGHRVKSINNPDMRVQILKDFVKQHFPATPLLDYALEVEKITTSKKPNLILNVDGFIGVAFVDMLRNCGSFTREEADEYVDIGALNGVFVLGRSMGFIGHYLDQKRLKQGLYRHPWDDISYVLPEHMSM
In words: Inhibitory activity was tested against ATP-Citrate Lyase (ACL) enzyme in rat.

Experiment [2] deals with Rattus norvegicus. In words: % Reduction of plasma triglyceride in the rat was measured at dose 37.5 mg/kg/d. Format: functional. In short, it runs like this:
(§1)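 Male Sprague-Dawley rats were kept on a reverse 12 h light/12 h dark cycle with free access to RM1 powdered diet and water. Compound was given orally by gavage as two doses 24 h apart. Blood was drawn mid dark cycle, 4 h after the second dose, into EDTA. Plasma was separated at 1500g for 15 min. Triglyceride was measured enzymatically (GPO-PAP) and reported as % reduction from control.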

For experiment [3], the system named is Rattus norvegicus. The experiment is described as follows: % Reduction of plasma triglyceride in the rat was measured at dose 75 mg/kg/d. In kind it is functional. Summed up: as §1
For experiment [4], the system named is HepG2. In words: Inhibition of ATP levels in HepG2 cells was measured at 1 uM concentration. In kind it is functional, Homo sapiens. Further details: scale not given: the % may be the effect or the level left. Summed up: (§2)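 Compounds were applied to HepG2 cells as their γ-lactone prodrugs. De novo cholesterol synthesis, fatty acid synthesis and cellular ATP levels were each expressed as % of control. Significance was marked at p < 0.001.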

The test system of experiment [5] is HepG2. The experiment is described as follows: Inhibition of ATP levels in HepG2 cells was measured at 10 uM concentration. In kind it is functional, Homo sapiens. Further details: scale not given: the % may be the effect or the level left. Summed up: as §2
The subject of experiment [6] is HepG2. The experiment is described as follows: Inhibition of ATP levels in HepG2 cells was measured at 3 uM concentration. Further details: scale not given: the % may be the effect or the level left. Format: functional, Homo sapiens. In short, it runs like this: as §2
Experiment [7] deals with HepG2. In words: Inhibition of cholesterol synthesis in HepG2 cells was measured at 10 uM concentration. Format: functional, Homo sapiens. Further details: scale not given: the % may be the effect or the level left. In short, it runs like this: as §2
Experiment [8] has as its system HepG2. The experiment is described as follows: Inhibition of cholesterol synthesis in HepG2 cells was measured at 3 uM concentration. In kind it is functional, Homo sapiens. Further details: scale not given: the % may be the effect or the level left. In short, it runs like this:
as §2

The subject of experiment [9] is HepG2. In words: Inhibition of fatty acid synthesis in HepG2 cells was measured at 3 uM concentration. Format: functional, Homo sapiens. Further details: scale not given: the % may be the effect or the level left. In short, it runs like this:
as §2

In experiment [10] the test system is HepG2. The experiment is described as follows: Inhibition of fatty acid synthesis in HepG2 cells was measured at 10 uM concentration. Format: functional, Homo sapiens. Further details: scale not given: the % may be the effect or the level left. Summed up:
as §2

Experiment [11] addresses T2, ATP-citrate synthase (Homo sapiens) (UniProt P53396).
T2 sequence (whole entry): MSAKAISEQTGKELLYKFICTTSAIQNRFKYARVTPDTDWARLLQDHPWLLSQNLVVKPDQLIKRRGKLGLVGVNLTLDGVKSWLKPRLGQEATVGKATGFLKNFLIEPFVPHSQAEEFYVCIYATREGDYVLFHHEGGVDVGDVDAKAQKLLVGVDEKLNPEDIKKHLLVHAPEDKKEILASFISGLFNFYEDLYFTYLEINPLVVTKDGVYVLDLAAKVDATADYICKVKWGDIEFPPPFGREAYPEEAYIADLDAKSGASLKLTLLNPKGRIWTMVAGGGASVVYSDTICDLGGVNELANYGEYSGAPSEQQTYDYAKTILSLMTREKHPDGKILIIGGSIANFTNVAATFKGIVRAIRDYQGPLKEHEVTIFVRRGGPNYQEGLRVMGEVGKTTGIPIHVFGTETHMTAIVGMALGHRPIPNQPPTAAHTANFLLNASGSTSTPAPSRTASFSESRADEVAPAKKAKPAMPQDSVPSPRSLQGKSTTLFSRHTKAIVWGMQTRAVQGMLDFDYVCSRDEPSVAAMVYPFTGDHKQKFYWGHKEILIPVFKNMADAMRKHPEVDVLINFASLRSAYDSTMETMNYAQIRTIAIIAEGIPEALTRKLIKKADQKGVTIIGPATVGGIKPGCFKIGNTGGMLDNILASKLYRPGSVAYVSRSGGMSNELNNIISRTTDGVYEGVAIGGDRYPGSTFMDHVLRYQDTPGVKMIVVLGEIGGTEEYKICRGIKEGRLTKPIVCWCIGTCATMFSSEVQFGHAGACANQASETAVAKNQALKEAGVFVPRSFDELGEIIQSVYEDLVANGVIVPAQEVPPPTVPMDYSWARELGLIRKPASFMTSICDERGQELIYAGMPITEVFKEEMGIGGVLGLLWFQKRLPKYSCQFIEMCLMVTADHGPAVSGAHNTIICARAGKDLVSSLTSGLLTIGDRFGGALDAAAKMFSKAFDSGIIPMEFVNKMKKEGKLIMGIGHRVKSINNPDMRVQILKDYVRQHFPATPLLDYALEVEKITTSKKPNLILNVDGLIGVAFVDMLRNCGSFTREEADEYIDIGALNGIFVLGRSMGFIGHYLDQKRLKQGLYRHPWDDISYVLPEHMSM
In words: Inhibitory activity was tested against human recombinant ATP-Citrate Lyase (ACL) enzyme at 100 uM.

In experiment [12] the test system is HepG2. In words: Inhibition of fatty acid synthesis in HepG2 cells was measured at 5 uM concentration. In kind it is functional, Homo sapiens. Further details: scale not given: the % may be the effect or the level left. Summed up:
as §2

The subject of experiment [13] is HepG2. In words: Inhibition of ATP levels in HepG2 cells was measured at 15 uM concentration. In kind it is functional, Homo sapiens. Further details: scale not given: the % may be the effect or the level left. Summed up: as §2
For experiment [14], the system named is HepG2. The experiment is described as follows: Inhibition of cholesterol synthesis in HepG2 cells was measured at 30 uM concentration. In kind it is functional, Homo sapiens. Further details: scale not given: the % may be the effect or the level left. In short, it runs like this: as §2
Experiment [15] deals with HepG2. In words: (§3) Inhibition of fatty acid synthesis in HepG2 cells was measured at 15 uM concentration. In kind it is functional, Homo sapiens. Further details: scale not given: the % may be the effect or the level left. Summed up: as §2
In experiment [16] the test system is HepG2. In words: Inhibition of ATP levels in HepG2 cells was measured at 30 uM concentration. In kind it is functional, Homo sapiens. Further details: scale not given: the % may be the effect or the level left. Summed up:
as §2

Experiment [17] has as its system HepG2. The experiment is described as follows: Inhibition of cholesterol synthesis in HepG2 cells was measured at 15 uM concentration. In kind it is functional, Homo sapiens. Further details: scale not given: the % may be the effect or the level left. Summed up: as §2
In experiment [18] the test system is HepG2. In words: Inhibition of cholesterol synthesis in HepG2 cells was measured at 5 uM concentration. Further details: scale not given: the % may be the effect or the level left. In kind it is functional, Homo sapiens. Summed up: as §2
Experiment [19] has as its system HepG2. The description is as §3. In kind it is functional, Homo sapiens. Further details: scale not given: the % may be the effect or the level left. Summed up:
as §2
The source holds these as a separate data set.

Experiment [20] concerns HepG2. The experiment is described as follows: Inhibition of fatty acid synthesis in HepG2 cells was measured at 30 uM concentration. Format: functional, Homo sapiens. Further details: scale not given: the % may be the effect or the level left. In short, it runs like this: as §2
Experiment [21] deals with T1, ATP-citrate synthase. The experiment is described as follows: Inhibitory activity was tested against rat ATP-Citrate Lyase (ACL) enzyme.
Experiment [22] concerns the target T3, ATP-citrate synthase (Homo sapiens, UniProt P53396).
T3 sequence (P53396 whole entry): T2 sequence (whole entry)
The experiment is described as follows: Inhibitory activity against human recombinant ATP-Citrate Lyase (ACL) enzyme. In short, it runs like this: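 Human recombinant ATP-citrate lyase was used. Lactone intermediates were hydrolysed with aqueous NaOH to the hydroxy acid before being added to the enzyme buffer mix. Potency was reported as the reversible Ki.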

The structures appear in SMILES notation. Values joined by “and” are separate entries in the source; they are usually repeats but may differ in a detail not shown here. Equal values may be shown once.

One may read the Ki as a measure of affinity in units of concentration, obtained from inhibition or displacement. As to `N[C@H](C(=O)O)[C@@](O)(CC(=O)O)C(=O)O`, in experiment [1], affinity was put at a Ki of 11 µM.
`O=C(O)C[C@@]1(O)C[C@@H](CCCCCC2c3ccccc3-c3cc(Cl)ccc32)OC1=O` (stereo not given in full): the Reduction came out at 5% in experiment [2] and 16% in experiment [3].
Consider `O=C(O)C[C@@](O)(CCCCCCCCc1ccc(Cl)cc1Cl)C(=O)O`, for which, in [1], the inhibitory constant (Ki) worked out at 2.9 µM.
Take `O=C(O)[C@H](O)[C@@]1(O)C[C@@H](CCCCCCc2ccc(Cl)cc2Cl)OC1=O`: the Control is given as 103% in experiment [4]; 106% in [5]; 100% in [6]; 86% in [7]; 69% in experiment [8]; 74% in experiment [9]. In addition, in experiment [10], the Control is reported as 76%.
The inhibition is the change of the read-out against control, counted positive when it falls. In the case of `O=C(O)C[C@@](O)(C[C@H](O)CCCCCCc1ccc(Cl)cc1O)C(=O)O`, the inhibition in [11] is 24%.
As for `O=C(O)C[C@@]1(O)C[C@@H](CCCCCCc2ccc(Cl)cc2Cl)OC1=O` (stereo in doubt; (+)-77), the Control was 113% in experiment [12]; 100% in experiment [13]; 11% in experiment [14]; 69% in experiment [15]; 99% in [16]; 52% and 41% in [17]. For the same molecule, the Control stood at 95% in experiment [18], 81% in experiment [19] and 25% in experiment [20].
For `O=C(O)C[C@@]1(O)C[C@@H](CCCCCn2c3ccccc3c3cc(Cl)ccc32)OC1=O`, the Reduction in experiment [2] came out at 16%; in experiment [3], 33%.
Take `O=C(O)C[C@@](O)(C[C@H](O)CCCCCCc1ccc(Cl)cc1Cl)C(=O)O` (stereo in doubt; (-)-45): the Ki is 700 nM in experiment [21] and 770 nM in [22].
